In ChEMBL document CHEMBL3612030 (Eur J Med Chem, 2015):
Activity calls are given as the source filed them. The rule behind the calls is not given here.

What was measured:
[1] = molecular target: T1, Polyunsaturated fatty acid 5-lipoxygenase (Homo sapiens, UniProt P09917); experiment: Inhibition of 5-LOX in human neutrophils assessed as reduction in LTB4 and 5-H(P)ETE) formation pre-incubated for 15 mins before A23187 and arachidonic acid substrate addition by RP-HPLC method
T1 sequence (P09917 whole entry): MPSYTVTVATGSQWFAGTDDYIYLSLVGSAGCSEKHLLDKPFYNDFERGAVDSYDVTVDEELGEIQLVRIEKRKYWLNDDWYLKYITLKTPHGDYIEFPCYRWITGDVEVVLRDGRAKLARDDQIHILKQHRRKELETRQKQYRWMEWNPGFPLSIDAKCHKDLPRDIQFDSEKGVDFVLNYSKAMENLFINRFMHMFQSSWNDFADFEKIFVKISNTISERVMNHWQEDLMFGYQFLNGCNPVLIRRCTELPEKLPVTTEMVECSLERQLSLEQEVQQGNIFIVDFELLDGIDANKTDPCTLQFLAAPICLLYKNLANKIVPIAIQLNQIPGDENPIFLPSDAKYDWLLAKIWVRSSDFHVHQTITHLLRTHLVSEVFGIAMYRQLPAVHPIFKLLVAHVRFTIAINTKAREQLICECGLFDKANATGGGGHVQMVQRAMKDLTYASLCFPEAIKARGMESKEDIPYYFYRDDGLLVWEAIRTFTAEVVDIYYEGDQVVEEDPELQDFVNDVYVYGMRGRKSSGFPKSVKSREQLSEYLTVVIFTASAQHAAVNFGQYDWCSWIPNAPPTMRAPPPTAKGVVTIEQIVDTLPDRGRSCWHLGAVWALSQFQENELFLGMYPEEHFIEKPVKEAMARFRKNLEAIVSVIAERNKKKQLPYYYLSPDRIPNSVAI
Procedure, shortened: (§1)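 Freshly isolated neutrophils (1 × 10^7/mL) pre-incubated with compound for 15 min at 37 °C. LTB4, its all-trans isomers and 5-H(P)ETE extracted and quantified by HPLC; cysteinyl-LTs and LTB4 oxidation products not measured. Mean ± S.E.M. of 3–4 independent experiments.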

[2] = molecular target: T1, Polyunsaturated fatty acid 5-lipoxygenase; experiment: Inhibition of human 5-LOX expressed in Escherichia coli Bl21 (DE3) assessed as reduction in LTB4 and 5-H(P)ETE) formation pre-incubated for 10 mins before arachidonic acid substrate addition by RP-HPLC method
Procedure, shortened: (§2)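 Human 5-LO expressed from pT3-5LO in E. coli BL21(DE3) and semi-purified on ATP-agarose. Diluted in PBS with 1 mM EDTA and 1 mM ATP, pre-incubated with compound 10 min at 4 °C, then warmed 30 s at 37 °C. Reaction started with 2 mM CaCl2 plus 20 µM arachidonic acid, run 10 min at 37 °C and stopped with ice-cold methanol. All-trans LTB4 isomers and 5-H(P)ETE measured by RP-HPLC. 3–4 independent experiments.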

[3] = molecular target: T2, Polyunsaturated fatty acid 5-lipoxygenase (Homo sapiens) (UniProt P09917); experiment: Inhibition of 5-LOX in human neutrophils assessed as remaining enzyme activity by measuring LTB4 and 5-H(P)ETE) formation at 10 uM pre-incubated for 15 mins before A23187 and arachidonic acid substrate addition by RP-HPLC method
T2 sequence (whole entry): T1 sequence (P09917 whole entry)
Procedure, shortened: as §1, with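 “°C. Stimulated with 2.5 µM A23187 plus 20 µM arachidonic acid for 10 min at 37 °C, then stopped with methanol.” for “°C.”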

[4] = molecular target: T2, Polyunsaturated fatty acid 5-lipoxygenase (Homo sapiens); experiment: Inhibition of human 5-LOX expressed in Escherichia coli Bl21 (DE3) assessed as remaining enzyme activity by measuring LTB4 and 5-H(P)ETE) formation at 10 uM pre-incubated for 10 mins before arachidonic acid substrate addition by RP-HPLC method; procedure, shortened: as §2
U-937 = experiment: Cytotoxicity against human U937 cells assessed as reduction in viability incubated for 24 hrs by MTT assay; type: cell-based; settings: U-937, 24 h
Procedure, shortened: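 U937 cells grown in RPMI 1640 with 10% FBS, […] and penicillin/streptomycin at 37 °C under 5% CO2. Seeded at 1 × 10^6/mL and exposed to 3 concentrations for 24 h. MTT added at one-tenth culture volume for 4 h, then acidic isopropanol. Read at 570 nm minus 630-690 nm background. Untreated cells (RPMI + DMSO) = 100% viability. EC50 = concentration halving MTT reduction. 3–4 independent experiments, mean ± S.E.M.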

[5] = molecular target: T2, Polyunsaturated fatty acid 5-lipoxygenase (Homo sapiens); experiment: Inhibition of human 5-LOX expressed in HEK293 cells without FLAP expression assessed as reduction in LTB4 and 5-H(P)ETE) formation at 1 uM pre-incubated for 10 mins before arachidonic acid substrate addition by RP-HPLC method; type: cell-based
Procedure, shortened: (§3)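 Stably transfected HEK 293 cells expressing 5-LO alone or 5-LO plus FLAP, 1 × 10^6 cells in 1 mL PBS with 0.1% glucose and 1 mM CaCl2. Pre-incubated with compound 10 min at 37 °C, then stimulated with 2.5 µM A23187 plus 2 µM arachidonic acid for 10 min at 37 °C. Stopped with methanol; all-trans LTB4 isomers and 5-H(P)ETE extracted and measured by HPLC.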

[6] = molecular target: T2, Polyunsaturated fatty acid 5-lipoxygenase (Homo sapiens); experiment: Inhibition of human 5-LOX expressed in HEK293 cells co-expressing FLAP assessed as reduction in LTB4 and 5-H(P)ETE) formation at 1 uM pre-incubated for 10 mins before arachidonic acid substrate addition by RP-HPLC method; type: cell-based; procedure, shortened: as §3

Row | IC50 [1] [µM] | IC50 [2] [µM] | Activity [3] [%] | Activity [4] [%] | inhibition [5] | inhibition [6] | SMILES | EC50 (U-937) [µM]
1 | 2.6 | > 10 | – | – | – | – | CC(=O)Oc1c(C)c(C)c2c(c1C)CCC(C)(C(=O)OCCCN=[N+]=[N-])O2 (configuration not stated) | –
2 | > 10 | > 10 | 88.2 | 52.6 | – | – | C#CCCOC(=O)/C=C/c1ccc(F)c(F)c1 | –
3 | 1.8 | > 10 | – | – | Active | – | C#CCCOC(=O)/C=C/c1ccc(OC(C)=O)c(OC(C)=O)c1 | 9.8
4 | > 10 | > 10 | 84.7 | 90.3 | – | – | CC(=O)Oc1ccc(/C=C/C(=O)O)cc1OC(C)=O | –
5 | 6.1 | 7.6 | – | – | – | – | CC(=O)Oc1ccc(/C=C/C(=O)OCCCCc2cn(CCCO)nn2)cc1OC(C)=O | –
6 | > 10 | > 10 | 101 | 90.3 | – | – | O=C(/C=C/c1ccc(F)c(F)c1)OCCc1cn(CCCO)nn1 | 5.1
7 | 0.47 | > 10 | – | – | – | – | C#CCCCCCOC(=O)/C=C/c1ccc(OC(C)=O)c(OC(C)=O)c1 | –
8 | 0.6 | > 10 | – | – | Active | Active | CC(=O)Oc1ccc(/C=C/C(=O)OCCCn2cc(CCOC(=O)/C=C/c3ccc(OC(C)=O)c(OC(C)=O)c3)nn2)cc1OC(C)=O | 9.6
9 | 0.2 | 3.2 | – | – | – | – | CC(=O)Oc1ccc(/C=C/C(=O)OCCCCCCCCc2cn(CCCO)nn2)cc1OC(C)=O | 10.2
10 | 1.3 | > 10 | – | – | – | – | CC(=O)Oc1ccc(/C=C/C(=O)OCCCN=[N+]=[N-])cc1OC(C)=O | –
11 | > 10 | > 10 | 104 | 53.6 | – | – | CC(=O)Oc1ccc(/C=C/C(=O)NCCc2cn(CCCO)nn2)cc1OC(C)=O | 10.3
12 | 0.18 | > 10 | – | – | – | – | C#CCCCCCCCCOC(=O)/C=C/c1ccc(OC(C)=O)c(OC(C)=O)c1 | –
13 | – | – | – | – | – | – | O=C(O)/C=C/c1ccc(O)c(O)c1 [CAFFEIC ACID] | 9.9
14 | 8.23 | > 10 | – | – | – | – | C#CCCNC(=O)/C=C/c1ccc(OC(C)=O)c(OC(C)=O)c1 | –
15 | 0.16 | > 10 | – | – | Active | Active | CC(=O)Oc1ccc(/C=C/C(=O)OCCc2cn(CCCOC(=O)C3(C)CCc4c(C)c(OC(C)=O)c(C)c(C)c4O3)nn2)cc1OC(C)=O (configuration not stated) | 10.1
16 | 0.92 | > 10 | – | – | – | – | C#CCCCCOC(=O)/C=C/c1ccc(OC(C)=O)c(OC(C)=O)c1 | –
17 | > 10 | 7.6 | – | – | – | – | CC(=O)Oc1ccc(/C=C/C(=O)OCCCn2cc(CCO)nn2)cc1OC(C)=O | –
